Assay [1] concerns the target AIRE–PHD1 wild type (UniProt O43918). The assay is described as follows: NMR titration.
For assay [2] the target is unchanged. The assay is described as follows: other fluorescence titration.
Assay [3] shares this target. The assay is described as follows: ITC. (Isothermal titration calorimetry measures the heat released or taken up as one component is titrated into another.)
Assay [4] concerns the target T1, AIRE–PHD1 D312A (Homo sapiens, UniProt O43918, D312A).
T1 sequence (O43918 296-343 D312A limits assumed): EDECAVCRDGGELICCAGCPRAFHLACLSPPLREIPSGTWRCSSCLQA
Briefly: Tryptophan fluorescence titration, AIRE-PHD1 D312A. Type of assay: binding. Summed up: (§1)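 Tryptophan fluorescence spectroscopy titration of AIRE–PHD1 point mutants with histone H3 peptides: H3K4me0 for all; D297A also with H3K4me3. Dissociation constants were derived from the titrations. ND denotes binding too weak to quantify reliably.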

The target of assay [5] is T2, AIRE–PHD1 D297A (Homo sapiens, UniProt O43918, D297A).
T2 sequence (O43918 290-349 D297A): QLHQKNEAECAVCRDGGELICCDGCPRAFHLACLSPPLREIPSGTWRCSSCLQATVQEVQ
The assay is described as follows: Tryptophan fluorescence titration, AIRE-PHD1 D297A. Type of assay: binding. The essentials: as §1

The target in the next assay is T3, AIRE–PHD1 V301M (Homo sapiens, UniProt O43918, V301M).
T3 sequence (O43918 296-343 V301M limits assumed): T1 sequence (O43918 296-343 D312A limits assumed) with V6M, A17D
Briefly: Tryptophan fluorescence titration, AIRE-PHD1 V301M. Format: binding. Summed up:
as §1

In the next assay the target is T4, AIRE–PHD1 C311Y (Homo sapiens, UniProt O43918, C311Y).
T4 sequence (O43918 296-343 C311Y limits assumed): T1 sequence (O43918 296-343 D312A limits assumed) with C16Y, A17D
Briefly: Tryptophan fluorescence titration, AIRE-PHD1 C311Y. Format: binding. The essentials: as §1

Assay [6] addresses T5, AIRE–PHD1 WT (Homo sapiens, UniProt O43918).
T5 sequence (O43918 293-349 limits assumed): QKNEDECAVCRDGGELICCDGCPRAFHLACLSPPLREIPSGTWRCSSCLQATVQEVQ
The assay is described as follows: biochemical. Type of assay: binding.

In assay [7] the target is T2, AIRE–PHD1 D297A. Briefly: Isothermal titration calorimetry, AIRE-PHD1 D297A. Type of assay: binding.
Assay [8] has as its target T1, AIRE–PHD1 D312A. Briefly: Isothermal titration calorimetry, AIRE-PHD1 D312A. Type of assay: binding. Summed up:
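ITC of H3K4me0 (histone H3, non-methylated K4) peptide binding to the AIRE–PHD1 D312A mutant. Sequential heat pulses were integrated, corrected for heat of dilution, and fit to a single-site binding model by nonlinear least squares to give N, Kd, ΔH and ΔS. ND denotes binding too weak to quantify reliably.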

Assay [9] deals with AIRE–PHD1 WT (Homo sapiens, UniProt O43918). Briefly: Tryptophan fluorescence titration, AIRE-PHD1 wild type. Type of assay: binding.
The test system of a further assay is AIRE–PHD1. The assay is described as follows: Histone pull-down after EDTA treatment. As to conditions: 50 mM EDTA, overnight 4 °C prior to histone binding. The essentials: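 AIRE–PHD1 expressed as a glutathione-S-transferase (GST) fusion and incubated with whole histones. Bound H3 detected by western blot with anti-H3; GST-PHD protein visualised by Coomassie staining.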

Positions count from the first letter of the chain named.

As for “histone H3 N-terminal peptide H3K4me0 (NMR, fluorescence, ITC)”, the maximum average chemical shift change with AIRE–PHD1 wild type [1] is 0.9 p.p.m.

The Kd is the equilibrium constant for the complex coming apart. Low values mean tighter binding, high ones weaker binding. For “histone H3 N-terminal peptide H3K4me2 (NMR, fluorescence, ITC)”, the results for the Kd with AIRE–PHD1 wild type [2] and with AIRE–PHD1 wild type [3] were more than 500 µM and 714 µM, respectively.

Turning to `C[C@H](N)C(=O)N[C@@H](CCCNC(=N)N)C(=O)N[C@H](C(=O)N[C@@H](CCCCN)C(=O)N[C@@H](CCC(N)=O)C(=O)N[C@H](C(=O)N[C@@H](C)C(=O)N[C@@H](CCCNC(=N)N)C(=O)N[C@@H](CCCCN)C(=O)N[C@@H](CO)C(=O)O)[C@@H](C)O)[C@@H](C)O` [H3K4me0], the Kd at AIRE–PHD1 D312A [4] is more than 500 µM; at AIRE–PHD1 D297A [5], 173 ± 18.6 µM; on AIRE–PHD1 V301M, 6.8 ± 0.4 µM; at AIRE–PHD1 C311Y, more than 500 µM; on AIRE–PHD1 WT [6], 6.5 ± 0.2 µM; at AIRE–PHD1 D297A [7], 147 ± 6.1 µM. Besides, the Kd at AIRE–PHD1 D312A [8] is more than 714 µM; on AIRE–PHD1 WT [9], 4.7 ± 0.8 µM.

On to `O=C(O)CN(CCN(CC(=O)O)CC(=O)O)CC(=O)O` [EDTA], for which, in the assay on AIRE–PHD1, the “effect on H3 binding, in words” value was “greatly reduced”.

As to “histone H3 N-terminal peptide H3K4me1 (NMR, fluorescence, ITC)”, the Kd was found to be 21.4 µM with AIRE–PHD1 wild type [2] and 55.6 µM in the assay with AIRE–PHD1 wild type [3].
